Measurements as given in ChEMBL document CHEMBL4190231, “Anti-Cryptococcus Phenalenones and Cyclic Tetrapeptides from Auxarthron pseudauxarthron” (J Nat Prod, 2017).
≈ marks a conversion by molar mass, not a printed value.

Key:
Candida albicans = test: Antifungal activity against Candida albicans ATCC 10231 after 24 hrs by resazurin assay; format: functional; conditions: ATCC 10231, 24 h, read-out: MIC100
How it was run: (§1)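 Broth serial dilution MIC per NCCLS, in 96-well plates with YM medium (1% maltose extract, 0.2% yeast extract, 0.4% agar). Compounds were dissolved in DMSO and diluted in medium, with amphotericin B as positive control. Incubation was at 25 °C, read at 24 h for C. albicans and 48 h for C. neoformans. Read-outs were visual, OD and PrestoBlue resazurin. MIC is the lowest concentration giving 100% inhibition versus untreated growth.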

Cryptococcus neoformans = test: Antifungal activity against Cryptococcus neoformans H99 after 48 hrs by resazurin assay; format: functional; conditions: var grubii H99 , read-out: MIC100; how it was run: as §1
MDA-MB-231 = test: Cytotoxicity against human MDA-MB-231 cells by Celltiter-Glo assay; format: functional, cell-based
How it was run: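 Viability was measured with CellTiter-Glo reagent added 1:1 to well medium. Plates were kept foil-covered and shaken 2 min at room temperature, paused 2 min, then shaken another 2 min. Luminescence was read on a plate reader.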

MDA-MB-453 = test: Cytotoxicity against human MDA-MB-453 cells by Celltiter-Glo assay; format: functional, cell-based

With COc1cc(O)c2c3c(c(O)cc(C)c13)C1=C(C)C(=O)CC1(O)C2=O (configuration not stated) the MIC (Candida albicans) was 51.2 µg/mL (≈ 150 µM), the MIC (Cryptococcus neoformans) was 25.6 µg/mL (≈ 75.2 µM) and the IC50 (MDA-MB-231) was > 20 µM. For the same compound, the IC50 (MDA-MB-453) was > 20 µM.

COc1cc(O)c2c3c(c(O)cc(C)c13)C(=O)C(O)(CC(C)=O)C2=O (configuration not stated) was tested, and the MIC (Candida albicans) was 51.2 µg/mL (≈ 149 µM), the MIC (Cryptococcus neoformans) was 51.2 µg/mL (≈ 149 µM) and the IC50 (MDA-MB-231) was > 20 µM. The IC50 (MDA-MB-453) was > 20 µM.

With COc1cc(O)c2c3c(c(O)cc(C)c13)C(=O)C(O)(C(C)C(C)=O)C2=O (configuration not stated) the MIC (Candida albicans) was 3.2 µg/mL (≈ 8.93 µM), the MIC (Cryptococcus neoformans) was 3.2 µg/mL (≈ 8.93 µM) and the IC50 (MDA-MB-231) was > 20 µM. The IC50 (MDA-MB-453) was > 20 µM.

For CCC(=O)C(C)C1(O)C(=O)c2c(O)cc(C)c3c(OC)cc(O)c(c23)C1=O (configuration not stated), the MIC (Candida albicans) was 6.4 µg/mL (≈ 17.2 µM), the MIC (Cryptococcus neoformans) was 6.4 µg/mL (≈ 17.2 µM) and the IC50 (MDA-MB-231) was > 20 µM. For the same compound, the IC50 (MDA-MB-453) was > 20 µM.

C[C@@H]1[C@H](O)[C@@H](C)/C=C/C=C/C=C/C=C/C=C/C=C/C=C/[C@H](O[C@@H]2O[C@H](C)[C@@H](O)[C@H](N)[C@@H]2O)C[C@@H]2O[C@](O)(C[C@@H](O)C[C@@H](O)[C@H](O)CC[C@@H](O)C[C@@H](O)CC(=O)O[C@H]1C)C[C@H](O)[C@H]2C(=O)O [AMPHOTERICIN B] was tested, and the MIC (Candida albicans) was 0.8 µg/mL (≈ 0.866 µM) and the MIC (Cryptococcus neoformans) was 0.8 µg/mL (≈ 0.866 µM).

For CCC(=O)CC1(O)C(=O)c2c(O)cc(C)c3c(OC)cc(O)c(c23)C1=O (configuration not stated), the MIC (Candida albicans) was 25.6 µg/mL (≈ 71.4 µM), the MIC (Cryptococcus neoformans) was 12.8 µg/mL (≈ 35.7 µM) and the IC50 (MDA-MB-231) was > 20 µM. For the same compound, the IC50 (MDA-MB-453) was > 20 µM.
